D1 allo mod = D1 CRE-luciferase signal change, two-sided – cell-based, HEK293 D1, dopamine EC30, D1 allosteric modulator project, primary screen; dopamine EC30 potentiation; actives deviate in either direction; B-score at 10 µM; 58,000 compounds, 5.9% hits;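 active means luminescence count or its row- and column-corrected plate score outside the 99.7% band of the plate's sample wells, on either side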
S1P3 ag = human S1P3 receptor agonists, primary screen, cell-based, primary and confirmation, NFAT-BLA reporter | AID 373, 2006 | Sphingosine 1-phosphate receptor 3 (Homo sapiens), Q99500 | S1P3 NFAT-BLA reporter cells, agonism, FRET ratio; relative to 1 µM S1P, basal subtracted | 60,000 compounds, 0.1% hits | activation, % at 4.5 µM;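 active means activation above the screen-wide mean plus 3 SD, cut at about 4.5% in these data, passing the limit was not always enough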
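Material: Human S1P3 NFAT-BLA reporter CHO cells | Incubation: Overnight plating, 4 h compound 37 °C, 2 h substrate RT | Signal: FRET β-lactamase substrate fluorescence, excitation 405 nm, 460/535 nm emission ratio, background-subtracted | Compound: 4.5 µM final, single dose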
M1 antag = antagonists of rat M1 muscarinic receptor; Muscarinic acetylcholine receptor M1 (Rattus norvegicus), P08482; AID 628, 2007; CHO-M1 cells, Fluo-4 calcium, ACh EC80 antagonist mode; hits give low values; B-score at 10 µM; 64,000 compounds, 3.4% hits;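 active means calcium fluorescence response, raw or row-and-column corrected B-score, differing from the plate sample mean either way at a set confidence level, mostly lower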
M1 agonist = M1 muscarinic receptor agonists, primary screen, CHO-M1 cells, Fluo-4 calcium, agonist mode; B-score at 10 µM; 64,000 compounds, 3% hits; AID 626, 2007; Fluo-4 calcium fluorescence; hits give high values;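 active means fluorescence rise, raw or as B-score row- and column-corrected plate score, outside the 99.7% band of its plate's samples, either direction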
S1P1 ag pot = S1P1 agonists and agonism potentiators, primary screen, cell-based, primary and confirmation screens, CRE-bla reporter; Sphingosine 1-phosphate receptor 1 (Homo sapiens), P21453; S1P1 CRE-bla cells, forskolin, beta-lactamase FRET, potentiator mode; S1P1 agonist co-added at EC20, 2 nM; 100% = saturating reference agonist, 0% = basal; activation, % at 9.5 µM; 56,000 compounds, 0.57% hits; AID 449, 2006;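 active means activation above a cutoff set at the mean activation of all tested compounds plus 3 SD, cut at about 54% in these data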;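 further: forskolin at 4 µM as EC80 and the EC20 agonist is SEW2871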
Target sequence (P21453 whole entry, looked up): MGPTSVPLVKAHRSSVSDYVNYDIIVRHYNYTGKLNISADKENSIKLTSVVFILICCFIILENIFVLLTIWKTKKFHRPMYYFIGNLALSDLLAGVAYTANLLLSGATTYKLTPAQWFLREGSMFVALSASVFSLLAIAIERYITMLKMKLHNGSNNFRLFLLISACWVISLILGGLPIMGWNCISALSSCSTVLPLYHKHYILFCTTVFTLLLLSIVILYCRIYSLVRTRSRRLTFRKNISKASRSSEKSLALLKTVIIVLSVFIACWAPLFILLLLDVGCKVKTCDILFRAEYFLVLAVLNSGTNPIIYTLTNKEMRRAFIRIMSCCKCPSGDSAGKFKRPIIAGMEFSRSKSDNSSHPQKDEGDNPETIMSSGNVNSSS
D1 PAM confirm = D1 receptor positive allosteric modulators, retest, confirmation, cell-based, HEK293 D1, CRE-luciferase, duplicate. dopamine EC30 potentiation; hits give high values. AID 642, 2007. 2,200 compounds, 88% hits. shares compounds with D1 allo mod. luminescence at 10 µM;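 active means luminescence in either of two replicates above the same-plate mean plus 3 SD of the low-dose dopamine control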
D1 no dopamine = D1 receptor agonism without dopamine, confirmation, mechanism study for D1 allosteric modulator project, cell-based, HEK293 D1, CRE-luciferase, secondary assay 1. luminescence, no dopamine; hits give high values. 1,900 compounds, 0.8% hits. AID 646, 2007. luminescence at 10 µM. shares compounds with D1 allo mod; in the data active means luminescence above about 3900
Isoprot counter = alters isoproterenol CRE-luciferase response in HEK293 cells | AID 647 | HEK293 D1 CRE-luciferase, isoproterenol EC30 counter-screen | 2,200 compounds, 63% hits | calls only at 10 µM | shares compounds with D1 allo mod;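 active means luminescence in either replicate above plate mean of wells with a partly effective reference agonist dose plus 3 SD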;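 further: isoproterenol raises cAMP through native beta-adrenoceptor Gs so signal bypasses D1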
Hits are given with their value; n = inactive; x = no result shown; + = active, no number. A selection: hits, their analogues and other compounds. The true share with any hit is near 11%.

SMILES | D1 allo mod | S1P3 ag | M1 antag | M1 agonist | S1P1 ag pot | D1 PAM confirm | D1 no dopamine | Isoprot counter
Cn1c(C(=O)NCC2CCCO2)cc2c(=O)n(C)c3ccccc3c21 (stereo not given) | n | n | n | n | n | x | x | x
CCOC(=O)c1[nH]c2cc(OC)c(OC)cc2c1NC(=O)CN(C)C1CCCCC1 | 4.32 | n | n | n | n | 10140 | n | +
Cc1nc(NC2=NCN(CCc3ccccc3)CN2)nc2c(C)cccc12 | n | n | n | n | n | x | x | x
O=S(=O)(c1ccccc1)N1C2CCC1CC(O)(c1cccnc1)C2 (stereo not given) | n | n | n | n | n | x | x | x
CCOc1ccc(NC(=O)CCN2CCN(c3ccccc3OC)CC2)cc1 | x | n | n | n | n | x | x | x
c1cnc2c(SCc3ccc(-c4nnco4)cc3)cccc2c1 | 5.3 | n | n | n | n | 8332 | x | +
CCOc1c(S(=O)(=O)N2CCCC2)ccc(Cl)c1Cl | 11.9 | n | n | n | n | 11948 | n | +
CCN(CC)CCNC(=O)c1c(O)c2cc(OC)c(OC)cc2[nH]c1=O | n | n | n | n | n | x | x | x
O=C(O)C1CC=CCC1C(=O)Nc1ccccc1Cl (stereo not given) | n | n | n | n | n | x | x | x
Nc1nnc(CCC2CCCCC2)s1 | x | n | n | n | n | x | x | x
COc1ccc(N(CC(=O)Nc2cc(OC)ccc2OC)S(=O)(=O)c2c(C)nn(C)c2C)cc1 | 8.74 | n | n | n | n | 14244 | n | +
CCOC(=O)C1CCCN(CC(=O)NC2CC2)C1 (stereo not given) | n | n | n | n | n | x | x | x
CCOC(=O)N1CCN(C(=O)c2cccn3c(=O)c4sccc4nc23)CC1 | n | x | n | n | x | x | x | x
COc1ccc(NC(=O)N2CCCC(c3nc(-c4ccc(C(C)C)cc4)no3)C2)cc1 (stereo not given) | n | n | n | n | n | x | x | x
CCCCn1c(NC(=O)CC)c(C#N)c2nc3ccccc3nc21 | 7.18 | n | n | n | n | 14868 | n | +
CCN(CC)CCN1C(=O)C(=O)/C(=C(/O)c2cccc(OC)c2)C1c1ccccn1 (stereo not given) | n | n | n | n | n | x | x | x
C#CCNc1nc(C)nc2c1nnn2Cc1ccccc1F | n | n | n | n | n | x | x | x
S=c1nc(C2CCCCC2)[nH][nH]1 | n | n | n | n | n | x | x | x
CC(C)NC(=O)CN1CCN(c2ncccn2)CC1 | n | n | n | n | n | x | x | x
CCSc1ccccc1C(=O)NCc1ccc2c(c1)OCO2 | x | n | n | n | n | x | x | x
Cc1cc(-c2ccccc2)c2c3c(cn2n1)c(=O)n(C)c(=O)n3C | n | n | n | n | x | x | x | x
CC(c1ccccc1)n1cc(C(=O)NCc2ccncc2)nn1 (stereo not given) | x | x | n | n | x | x | x | x
CCCc1nc(N)c(C#N)c(-c2ccco2)c1CC | 6.72 | n | n | n | x | 9040 | n | +
COc1cccc(OC)c1NC(=O)Cc1nn(C)c(=O)c2ccccc12 | n | n | n | n | n | x | x | x
COc1ccc(C(=O)NCc2cn3c(C)csc3n2)cc1OC | 8.3 | n | n | n | n | 15440 | n | +
SMILES | D1 allo mod | S1P3 ag | M1 antag | M1 agonist | S1P1 ag pot | D1 PAM confirm | D1 no dopamine | Isoprot counter
CCOC(=O)c1sc(-c2ccc(OC)cc2)cc1N | n | n | n | n | n | x | x | x
CSc1nncc(-c2ccc(F)cc2)n1 | 8.24 | n | 2.62 | n | n | 8776 | x | +
COc1ccc(/C(O)=C2/C(=O)C(=O)N(CCCN(C)C)C2c2cccc(Cl)c2)cc1OC (stereo not given) | n | n | n | n | n | x | x | x
Nc1nc(Nc2ccccc2Br)nc(C(F)(F)F)n1 | 7.3 | n | n | n | n | 15052 | n | +
CC1(C)CC(=O)C(/C=N/c2ncccc2C(=O)O)=C(O)C1 | n | x | n | n | x | x | x | x
CCN1C(=S)SC(=O)C1=C1C=C(C)OC(C)=C1 | n | x | n | n | x | x | x | x
COc1cc2c(cc1OC)C(C)N(C(=O)c1cc3ccccc3o1)CC2 (stereo not given) | 15 | n | n | n | n | 16968 | n | +
CCOC(=O)C1CCN(C2CC(=O)N(c3ccc(OCC)cc3)C2=O)CC1 (stereo not given) | n | n | n | n | n | x | x | x
O=C(CSc1nnc2scc(-c3ccccc3)n12)NCc1ccc2c(c1)OCO2 | 7.13 | n | x | x | n | 15400 | n | +
CCOCCCNC(=O)Cn1cc2c(n1)CCCCC2 | n | n | n | n | n | x | x | x
CCOC(=O)c1c(NC(=O)Cc2cccs2)sc(C)c1C | 13 | n | n | n | n | 15008 | n | +
CC(C)Nc1nc(C#N)nc(NC(C)C)n1 | 11 | n | n | n | n | 12292 | x | +
COc1ccc(C2CC(=O)c3cnc(NC(=O)c4ccccc4OC)nc3C2)c(OC)c1 (stereo not given) | 6.54 | n | n | n | n | 15748 | n | +
CCOC(=O)C1=C(C)OC(N)=C(C#N)C1c1c(C)nn(-c2ccccc2)c1Cl (stereo not given) | n | x | n | n | x | x | x | x
N#Cc1c(N)nc2c(c1-c1ccc3c(c1)OCO3)CCCCCC2 | x | x | n | n | x | x | x | x
CC1(C)CC(=O)c2cc(OCC(=O)NCCN3CCCc4ccccc43)ccc2O1 | n | n | n | n | n | x | x | x
O=C(Nc1ncc(Cc2ccccc2)s1)c1cccs1 | n | n | n | n | n | x | x | x
NC12CC3CC(C1)CC(CO)(C3)O2 | n | n | n | n | n | x | x | x
Brc1cnc(N2CCCC2)nc1N1CCOCC1 | 5.98 | n | n | n | n | 18712 | n | +
c1ccc(-c2nn3nnnc3c3ccccc23)cc1 | 12 | n | n | n | n | 13348 | n | +
Clc1ccccc1-c1ccc(/C=N/n2cnnc2)o1 | n | n | n | n | n | x | x | x
CCOC(=O)C1=C(c2ccccc2)N2CCS(=O)(=O)N=C2S1 | 7.12 | n | n | n | n | 9940 | n | n
CCNc1nc(SCc2ccccc2)nc(N2CCOCC2)n1 | 23 | n | n | n | n | 17404 | x | +
O=c1c2c([nH]c3ccc(Br)cc13)CCCC2 | n | n | n | n | n | x | x | x

Source: PubChem BioAssay
